According to ChEMBL document CHEMBL1148546, “3-Arylpiperazinylethyl-1H-pyrrolo[2,3-d]pyrimidine-2,4(3H,7H)-dione derivatives as novel, high-affinity and selective alpha(1)-adrenoceptor ligands” (Bioorg Med Chem Lett, 2006):

Tests used:
Homo sapiens = species: Homo sapiens; test: Selectivity for 5HT1A over adrenergic alpha-1 receptor
Outline: (§1)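 Selectivity is the ratio of Ki at 5-HT1A, D1 or D2 to Ki at α1. Ki values are means (±SD) of three separate experiments.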

[1] = Selectivity for dopamine D2 over adrenergic alpha-1 receptor; outline: as §1
[2] = biological target: T1, Adrenergic receptor alpha-1 (Homo sapiens, UniProt P35348+P25100+P35368); test: Binding affinity to adrenergic alpha-1 receptor; type: protein assay
T1 sequence (P35348 whole entry): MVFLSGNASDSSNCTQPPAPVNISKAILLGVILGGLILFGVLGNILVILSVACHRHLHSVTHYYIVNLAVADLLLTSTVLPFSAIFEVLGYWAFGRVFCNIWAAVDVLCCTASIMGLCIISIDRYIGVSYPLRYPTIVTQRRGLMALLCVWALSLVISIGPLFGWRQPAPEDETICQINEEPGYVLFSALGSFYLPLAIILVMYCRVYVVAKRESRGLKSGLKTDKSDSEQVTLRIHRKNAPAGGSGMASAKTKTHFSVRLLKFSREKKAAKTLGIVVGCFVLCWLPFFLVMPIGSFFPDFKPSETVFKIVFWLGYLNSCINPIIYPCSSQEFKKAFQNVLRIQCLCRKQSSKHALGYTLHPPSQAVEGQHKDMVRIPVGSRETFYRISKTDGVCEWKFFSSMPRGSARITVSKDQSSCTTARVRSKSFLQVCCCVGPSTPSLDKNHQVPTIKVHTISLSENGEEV
T1 sequence (P25100 whole entry): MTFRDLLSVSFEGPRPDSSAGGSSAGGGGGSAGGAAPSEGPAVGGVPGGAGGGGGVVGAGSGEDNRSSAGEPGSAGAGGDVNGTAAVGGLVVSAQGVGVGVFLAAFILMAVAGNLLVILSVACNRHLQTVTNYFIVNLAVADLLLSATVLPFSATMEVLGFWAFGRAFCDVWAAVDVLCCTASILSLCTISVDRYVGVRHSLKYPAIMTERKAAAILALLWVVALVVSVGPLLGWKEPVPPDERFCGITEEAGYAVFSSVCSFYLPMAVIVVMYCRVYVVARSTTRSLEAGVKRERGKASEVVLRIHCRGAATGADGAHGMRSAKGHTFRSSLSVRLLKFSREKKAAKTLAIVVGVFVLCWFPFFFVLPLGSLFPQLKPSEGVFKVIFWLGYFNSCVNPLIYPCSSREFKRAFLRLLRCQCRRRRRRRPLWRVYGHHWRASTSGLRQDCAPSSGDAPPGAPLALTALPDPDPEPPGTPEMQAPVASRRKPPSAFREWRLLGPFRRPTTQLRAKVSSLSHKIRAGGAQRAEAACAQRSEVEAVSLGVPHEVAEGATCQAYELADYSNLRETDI
T1 sequence (P35368 whole entry): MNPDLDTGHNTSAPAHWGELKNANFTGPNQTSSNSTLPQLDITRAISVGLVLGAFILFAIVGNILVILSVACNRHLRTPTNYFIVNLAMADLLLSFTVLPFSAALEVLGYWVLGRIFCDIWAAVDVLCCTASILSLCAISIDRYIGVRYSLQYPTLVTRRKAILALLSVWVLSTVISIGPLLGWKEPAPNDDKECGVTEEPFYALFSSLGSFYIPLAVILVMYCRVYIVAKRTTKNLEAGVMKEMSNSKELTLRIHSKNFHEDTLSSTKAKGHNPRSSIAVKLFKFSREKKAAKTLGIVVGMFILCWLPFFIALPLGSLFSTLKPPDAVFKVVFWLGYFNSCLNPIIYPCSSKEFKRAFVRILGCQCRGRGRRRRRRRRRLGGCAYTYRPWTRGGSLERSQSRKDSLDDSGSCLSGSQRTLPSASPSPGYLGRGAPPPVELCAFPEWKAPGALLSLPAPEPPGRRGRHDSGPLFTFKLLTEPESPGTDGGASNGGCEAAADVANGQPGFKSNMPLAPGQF

D(1A) dopamine receptor = D(1A) dopamine receptor (Homo sapiens, UniProt P21728); test: Binding affinity to dopamine D1 receptor
Sequence of D(1A) dopamine receptor (P21728 whole entry): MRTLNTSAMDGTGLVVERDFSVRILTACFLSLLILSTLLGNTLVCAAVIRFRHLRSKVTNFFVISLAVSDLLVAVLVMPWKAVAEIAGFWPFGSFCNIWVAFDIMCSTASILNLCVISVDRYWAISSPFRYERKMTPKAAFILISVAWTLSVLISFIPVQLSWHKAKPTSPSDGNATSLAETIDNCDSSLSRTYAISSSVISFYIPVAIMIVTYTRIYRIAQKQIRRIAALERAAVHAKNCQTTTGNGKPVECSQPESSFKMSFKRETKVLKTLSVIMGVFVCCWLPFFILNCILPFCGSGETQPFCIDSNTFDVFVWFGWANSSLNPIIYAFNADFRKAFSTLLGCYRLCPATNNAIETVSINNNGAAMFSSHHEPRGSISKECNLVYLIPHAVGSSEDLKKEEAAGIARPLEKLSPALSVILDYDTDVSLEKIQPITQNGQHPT

D(2) dopamine receptor = D(2) dopamine receptor (Homo sapiens, UniProt P14416); test: Binding affinity to dopamine D2 receptor
Sequence of D(2) dopamine receptor (P14416 whole entry): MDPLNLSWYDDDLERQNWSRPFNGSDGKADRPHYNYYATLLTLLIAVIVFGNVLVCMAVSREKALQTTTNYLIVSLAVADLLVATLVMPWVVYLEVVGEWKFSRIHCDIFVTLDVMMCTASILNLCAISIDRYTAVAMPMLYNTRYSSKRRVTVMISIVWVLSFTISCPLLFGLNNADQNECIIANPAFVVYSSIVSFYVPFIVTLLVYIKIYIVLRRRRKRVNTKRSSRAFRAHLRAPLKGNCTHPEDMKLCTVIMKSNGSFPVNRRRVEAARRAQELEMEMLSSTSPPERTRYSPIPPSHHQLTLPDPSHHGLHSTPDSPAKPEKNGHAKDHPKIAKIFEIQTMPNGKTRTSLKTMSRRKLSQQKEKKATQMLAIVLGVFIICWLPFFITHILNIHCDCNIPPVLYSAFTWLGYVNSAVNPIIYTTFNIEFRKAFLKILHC

[3] = biological target: T2, Alpha-1B adrenergic receptor (Rattus norvegicus) (UniProt P15823); test: Antagonistic activity at ADRA1B in rat spleen; type: functional, tissue-based
T2 sequence (whole entry): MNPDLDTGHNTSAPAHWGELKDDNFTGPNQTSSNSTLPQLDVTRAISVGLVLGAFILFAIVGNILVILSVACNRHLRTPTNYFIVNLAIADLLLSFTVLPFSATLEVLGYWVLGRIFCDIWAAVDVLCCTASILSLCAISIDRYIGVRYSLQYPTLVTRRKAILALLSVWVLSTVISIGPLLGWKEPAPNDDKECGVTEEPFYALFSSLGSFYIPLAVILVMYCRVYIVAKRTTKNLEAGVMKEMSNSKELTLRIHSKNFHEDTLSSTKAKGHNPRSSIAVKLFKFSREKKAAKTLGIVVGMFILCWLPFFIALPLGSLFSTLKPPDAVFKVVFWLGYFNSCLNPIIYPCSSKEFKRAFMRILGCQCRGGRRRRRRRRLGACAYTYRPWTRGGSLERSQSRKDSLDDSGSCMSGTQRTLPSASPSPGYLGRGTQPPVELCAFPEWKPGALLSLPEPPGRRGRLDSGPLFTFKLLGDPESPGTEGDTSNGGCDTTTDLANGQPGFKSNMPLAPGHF
Outline: (§2)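 Antagonism in isolated rat tissues: prostatic vas deferens (α1A), spleen (α1B), thoracic aorta (α1D). Each compound tested at a single concentration, and each concentration was investigated at least four times. pKb was calculated by the van Rossum method. pA2 was derived from Arunlakshana–Schild plots. WB4101 was used as the standard.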

[4] = biological target: T3, Alpha-1A adrenergic receptor (Rattus norvegicus) (UniProt P43140); test: Antagonistic activity at ADRA1A in isolated rat prostatic vas deferens; type: functional, tissue-based; outline: as §2
T3 sequence (whole entry): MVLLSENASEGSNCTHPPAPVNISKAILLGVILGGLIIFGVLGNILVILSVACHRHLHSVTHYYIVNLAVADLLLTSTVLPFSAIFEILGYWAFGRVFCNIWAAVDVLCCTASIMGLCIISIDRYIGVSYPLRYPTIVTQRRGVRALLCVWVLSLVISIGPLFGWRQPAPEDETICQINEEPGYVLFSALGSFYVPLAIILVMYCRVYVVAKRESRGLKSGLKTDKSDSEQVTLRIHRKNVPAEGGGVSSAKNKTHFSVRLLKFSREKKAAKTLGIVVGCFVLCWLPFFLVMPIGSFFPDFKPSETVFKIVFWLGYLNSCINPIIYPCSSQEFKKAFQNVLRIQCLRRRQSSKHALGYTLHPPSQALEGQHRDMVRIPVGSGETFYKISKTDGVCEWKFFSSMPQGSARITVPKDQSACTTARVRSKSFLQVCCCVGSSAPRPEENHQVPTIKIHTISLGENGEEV

Rattus norvegicus = species: Rattus norvegicus; test: Selectivity for ADRA1D over ADRA1B
Outline: (§3)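 Subtype selectivity is the antilog of the difference between the pKb values at α1A, α1B and α1D, measured in isolated rat prostatic vas deferens, spleen and thoracic aorta.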

[5] = biological target: Alpha adrenergic receptor 1A and 1D (Rattus norvegicus) (UniProt P23944+P43140); test: Selectivity for ADRA1D over ADRA1A; type: protein assay; outline: as §3
Sequence of Alpha adrenergic receptor 1A and 1D (Rattus norvegicus) (P23944 whole entry, looked up, one chain of several): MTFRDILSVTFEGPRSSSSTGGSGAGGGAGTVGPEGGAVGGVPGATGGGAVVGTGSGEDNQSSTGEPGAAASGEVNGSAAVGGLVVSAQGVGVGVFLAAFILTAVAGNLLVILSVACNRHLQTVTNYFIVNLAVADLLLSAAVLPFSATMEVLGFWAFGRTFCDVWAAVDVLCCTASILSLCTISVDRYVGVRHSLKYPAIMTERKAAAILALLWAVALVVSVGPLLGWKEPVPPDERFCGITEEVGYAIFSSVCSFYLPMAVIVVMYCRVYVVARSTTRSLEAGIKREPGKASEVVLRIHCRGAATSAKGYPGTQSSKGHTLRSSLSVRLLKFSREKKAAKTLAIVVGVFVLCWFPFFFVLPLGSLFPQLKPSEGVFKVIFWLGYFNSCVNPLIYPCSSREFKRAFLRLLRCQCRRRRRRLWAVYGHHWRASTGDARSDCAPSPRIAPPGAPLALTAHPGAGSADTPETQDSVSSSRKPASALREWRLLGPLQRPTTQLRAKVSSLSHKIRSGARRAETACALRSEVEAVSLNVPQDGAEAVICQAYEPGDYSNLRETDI

Ratio Ki (Homo sapiens)	Ratio Ki [1]	Ki [2]	Ki (D(1A) dopamine receptor)	Ki (D(2) dopamine receptor)	pKb [3]	pKb [4]	Ratio pKb (Rattus norvegicus)	Ratio pKb [5]	Compound
573	898	0.00264 µM	0.544 µM	2.37 µM	6.64	6.41	10	18	O=c1[nH]c2[nH]c(-c3ccc(Cl)cc3)cc2c(=O)n1CCN1CCN(c2ccccc2Cl)CC1
65	10	0.0164 µM	0.272 µM	0.165 µM	8.03	7.48	0.5	2	COc1ccc(-c2cc3c(=O)n(CCN4CCN(c5ccccc5Cl)CC4)c(=O)[nH]c3[nH]2)cc1
155	147	0.01171 µM	0.389 µM	1.72 µM	7.5	7.25	2	3	Cc1ccc(-c2cc3c(=O)n(CCN4CCN(c5ccccc5Cl)CC4)c(=O)[nH]c3[nH]2)cc1

Compound	Ratio Ki (Homo sapiens)	Ratio Ki [1]	Ki [2]	Ki (D(1A) dopamine receptor)	Ki (D(2) dopamine receptor)	pKb [3]	pKb [4]	Ratio pKb (Rattus norvegicus)	Ratio pKb [5]
Cc1ccc(-c2cc3[nH]c(=O)n(CCN4CCN(c5ccccc5Cl)CC4)c(=O)c3[nH]2)cc1	> 500	> 500	0.01726 µM	> 10 µM	> 10 µM	6.37	6.72	1	0.5
